# Published values from different studies.
# Compare with care: the assays were run in different laboratories.
# Target: Prostaglandin G/H synthase 2 (PTGS2, Homo sapiens, UniProt P35354)
# Effect on: enzyme activity
# Mode: inhibitor
# Residues used in one study (P35354 18-604): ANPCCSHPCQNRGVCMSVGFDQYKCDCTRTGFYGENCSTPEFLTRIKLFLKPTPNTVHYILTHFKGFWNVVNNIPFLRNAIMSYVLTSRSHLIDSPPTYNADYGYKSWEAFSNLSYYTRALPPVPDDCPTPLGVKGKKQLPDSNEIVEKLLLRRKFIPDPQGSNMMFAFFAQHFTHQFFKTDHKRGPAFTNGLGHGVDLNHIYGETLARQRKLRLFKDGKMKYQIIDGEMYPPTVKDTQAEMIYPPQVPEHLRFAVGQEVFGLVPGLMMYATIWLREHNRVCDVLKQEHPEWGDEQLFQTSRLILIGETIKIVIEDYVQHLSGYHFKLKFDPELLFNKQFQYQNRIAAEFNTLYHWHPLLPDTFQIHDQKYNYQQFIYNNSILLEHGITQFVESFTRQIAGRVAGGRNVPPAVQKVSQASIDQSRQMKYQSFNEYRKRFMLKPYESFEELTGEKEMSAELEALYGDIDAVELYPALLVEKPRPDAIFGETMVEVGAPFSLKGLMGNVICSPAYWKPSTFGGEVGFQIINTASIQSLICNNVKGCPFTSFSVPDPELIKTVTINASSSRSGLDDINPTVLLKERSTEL
Structure (SMILES),technique,IC50
COC(=O)c1ccc(O)cc1,absorbance,97900 nM
COc1ccc(Nc2c(-c3ccc(S(C)(=O)=O)cc3)nc3c(C)cccn23)cc1,,80 nM
Cc1ccc(-c2nn(-c3ccc(S(C)(=O)=O)cc3)cc2/C=N\N=c2/[nH]c(-c3ccc([N+](=O)[O-])cc3)cs2)cc1,,11300 nM
Cc1ccc(Nc2c(-c3ccc(S(C)(=O)=O)cc3)nc3cc(C)ccn23)cc1,,70 nM
O=Cc1cn(-c2nc(N3CCCC3)nc(N3CCOCC3)n2)c2ccccc12,,2000 nM
CS(=O)(=O)c1ccc(-n2cc(C=N/N=c3\[nH]c(-c4ccc(Br)cc4)cs3)c(-c3ccc([N+](=O)[O-])cc3)n2)cc1,,27800 nM
CCn1c(-c2nc3cc(C(=O)N4CCC[C@@H](N)C4)cc(OC)c3n2C)cc2cccnc21,,> 100000 nM
Cc1ccc(-c2nc3ccccc3s2)c(-c2ccc(S(N)(=O)=O)cc2)c1,absorbance,250 nM
COC(=O)c1cc(O)c(O)c(O)c1,,17900 nM
Cc1ccc(Nc2c(-c3ccc(S(C)(=O)=O)cc3)nc3ccccn23)cc1,,100 nM
NS(=O)(=O)c1ccc(-c2ncc(Cl)cc2-c2nc3ccccc3s2)cc1,absorbance,210 nM
CC1=NN(c2cccc(Cl)c2)C(=O)/C1=C\c1cn(-c2nc(N3CCOCC3)nc(N3CCOCC3)n2)c2ccccc12,,20 nM
Cc1cccc2nc(-c3ccc(S(C)(=O)=O)cc3)c(Nc3ccccc3)n12,,70 nM
CC1=NN(c2cccc(Cl)c2)C(=O)/C1=C\c1cn(-c2nc(N3CCCC3)nc(N3CCOCC3)n2)c2ccccc12,,1000 nM
COc1ccc(-c2nn(-c3ccc(S(C)(=O)=O)cc3)cc2C=N/N=c2\[nH]c(-c3ccc([N+](=O)[O-])cc3)cs2)cc1,,8830 nM
COc1ccc(-c2cc(=O)c3c(O)cc(O[C@@H]4O[C@H](CO)[C@@H](O)[C@H](O)[C@H]4O)cc3o2)cc1O,absorbance,973 nM
Cc1ccc(-c2nc3ccccc3s2)c(-c2ccc(S(C)(=O)=O)cc2)c1,absorbance,230 nM
Cc1ccn2c(Nc3ccc(Cl)cc3)c(-c3ccc(S(C)(=O)=O)cc3)nc2c1,,80 nM
CC(=O)c1cccc(/N=N/c2cc(/C=C/C(=O)O)ccc2O)c1,,> 100000 nM
Cc1ccn2c(Nc3ccc(F)cc3)c(-c3ccc(S(C)(=O)=O)cc3)nc2c1,,80 nM
CC(=O)c1cccc(N=Nc2c(C(=O)O)cc(O)c(O)c2O)c1,,5510 nM
COc1ccc(Nc2c(-c3ccc(S(C)(=O)=O)cc3)nc3cc(C)ccn23)cc1,,100 nM
O=Cc1cn(-c2nc(N3CCOCC3)nc(N3CCOCC3)n2)c2ccccc12,,30 nM
Cc1ccc(Nc2c(-c3ccc(S(C)(=O)=O)cc3)nc3c(C)cccn23)cc1,,70 nM
O=Cc1cn(-c2nc(N3CCCCC3)nc(N3CCOCC3)n2)c2ccccc12,,700 nM
CC(C)Cc1ccc(-c2nn(-c3ccc(S(C)(=O)=O)cc3)cc2/C=N/N=c2\[nH]c(-c3ccc(Br)cc3)cs2)cc1,,3010 nM
O=C1Nc2ccccc2/C1=C/c1cn(-c2nc(N3CCCCC3)nc(N3CCOCC3)n2)c2ccccc12,,80 nM
CC(=O)c1ccc(N=Nc2c(C(=O)O)cc(O)c(O)c2O)cc1,,6110 nM
O=C1Nc2ccccc2/C1=C/c1cn(-c2nc(N3CCCC3)nc(N3CCOCC3)n2)c2ccccc12,,8000 nM
CC(C)Cc1ccc(-c2nn(-c3ccc(S(C)(=O)=O)cc3)cc2/C=N\N=C2/NC(=O)CS2)cc1,,756 nM
O=C(O)c1ccc(O)cc1,absorbance,19500 nM
O=Cc1cn(-c2nc(N3CCCCC3)nc(N3CCCCC3)n2)c2ccccc12,,7000 nM
